Several values for one entry are separate records, joined by “and”; a condition that tells them apart may be missing. Identical values can stand only once.
Test system: HEK-293T
Assay: Multiplex assay against HEK293T
Format: toxicity, cell-based
Settings: human
How it was run: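 Compound was added to live cells that had been stained at seeding with Hoechst33342, BioTracker Green Microtubule Cytoskeleton Dye, MitoTracker Red and Annexin V Alexa Fluor 680, and imaging followed on a CQ1 microscope at 37°C and 5% CO2. CellPathfinder machine-learning gating divided cells into Hoechst high-intensity objects or normal cells, normal cells into healthy, pyknosed or fragmented nuclei, and pyknosed cells into mitotic or apoptotic. Tubulin, mitochondrial-mass and membrane-permeability phenotypes are per cents of healthy-nucleus cells.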

[1] = 12 h, 1 µM, compound concentration 1 uM
[2] = 12 h, 10 µM, compound concentration 10 uM
[3] = 24 h, 1 µM, compound concentration 1 uM
[4] = 24 h, 10 µM, compound concentration 10 uM
[5] = 48 h, 1 µM, compound concentration 1 uM
[6] = 48 h, 10 µM, compound concentration 10 uM

SMILES: CN1CCN2c3ccccc3Cc3ccccc3C2C1.Cl (configuration not stated) [MIANSERIN HYDROCHLORIDE]
- Population Apoptotic (%) [1]: 23% and 46%
- Population Fragmented Nuclei (%) [1]: 5% and 7%
- Population Healthy Nuclei (%) [1]: 79% and 77%
- Population Hoechst High Intensity Objects (%) [1]: 5% and 10%
- Population Membrane Permeable-Phenotype (%) [1]: 0%
- Population Mitochondria Different-Phenotype (%) [1]: 36% and 63%
- Population Mitotic Cells (%) [1]: 76% and 53%
- Population Normal (%) [1]: 94% and 89%
- Population Pyknosed Nuclei (%) [1]: 14%
- Population Tubulin-Different-Phenotype (%) [1]: 21% and 17%
- Total Cell Count [1]: 338 and 376
- Population Apoptotic (%) [2]: 34% and 42%
- Population Fragmented Nuclei (%) [2]: 5%
- Population Healthy Nuclei (%) [2]: 81% and 85%
- Population Hoechst High Intensity Objects (%) [2]: 9% and 4%
- Population Membrane Permeable-Phenotype (%) [2]: 1% and 0%
- Population Mitochondria Different-Phenotype (%) [2]: 45% and 53%
- Population Mitotic Cells (%) [2]: 65% and 57%
- Population Normal (%) [2]: 90% and 95%
- Population Pyknosed Nuclei (%) [2]: 13% and 8%
- Population Tubulin-Different-Phenotype (%) [2]: 40% and 28%
- Total Cell Count [2]: 410 and 491
- Population Apoptotic (%) [3]: 22% and 26%
- Population Fragmented Nuclei (%) [3]: 9% and 10%
- Population Healthy Nuclei (%) [3]: 80%
- Population Hoechst High Intensity Objects (%) [3]: 1% and 8%
- Population Membrane Permeable-Phenotype (%) [3]: 0%
- Population Mitochondria Different-Phenotype (%) [3]: 21% and 37%
- Population Mitotic Cells (%) [3]: 77% and 73%
- Population Normal (%) [3]: 98% and 91%
- Population Pyknosed Nuclei (%) [3]: 10% and 9%
- Population Tubulin-Different-Phenotype (%) [3]: 14% and 16%
- Total Cell Count [3]: 479 and 486
- Population Apoptotic (%) [4]: 24% and 32%
- Population Fragmented Nuclei (%) [4]: 8% and 5%
- Population Healthy Nuclei (%) [4]: 77% and 84%
- Population Hoechst High Intensity Objects (%) [4]: 5% and 3%
- Population Membrane Permeable-Phenotype (%) [4]: 0%
- Population Mitochondria Different-Phenotype (%) [4]: 31% and 36%
- Population Mitotic Cells (%) [4]: 75% and 67%
- Population Normal (%) [4]: 94% and 96%
- Population Pyknosed Nuclei (%) [4]: 14% and 10%
- Population Tubulin-Different-Phenotype (%) [4]: 34% and 21%
- Total Cell Count [4]: 486 and 612
- Population Apoptotic (%) [5]: 13% and 37%
- Population Fragmented Nuclei (%) [5]: 15% and 16%
- Population Healthy Nuclei (%) [5]: 77% and 78%
- Population Hoechst High Intensity Objects (%) [5]: 1% and 3%
- Population Membrane Permeable-Phenotype (%) [5]: 1% and 0%
- Population Mitochondria Different-Phenotype (%) [5]: 15% and 18%
- Population Mitotic Cells (%) [5]: 86% and 62%
- Population Normal (%) [5]: 98% and 96%
- Population Pyknosed Nuclei (%) [5]: 6% and 4%
- Population Tubulin-Different-Phenotype (%) [5]: 9%
- Total Cell Count [5]: 812 and 761
- Population Apoptotic (%) [6]: 24% and 35%
- Population Fragmented Nuclei (%) [6]: 14%
- Population Healthy Nuclei (%) [6]: 76% and 79%
- Population Hoechst High Intensity Objects (%) [6]: 2% and 1%
- Population Membrane Permeable-Phenotype (%) [6]: 0% and 1%
- Population Mitochondria Different-Phenotype (%) [6]: 18% and 14%
- Population Mitotic Cells (%) [6]: 75% and 64%
- Population Normal (%) [6]: 97% and 98%
- Population Pyknosed Nuclei (%) [6]: 8% and 6%
- Population Tubulin-Different-Phenotype (%) [6]: 17% and 11%
- Total Cell Count [6]: 702 and 860

SMILES: Cc1cc(-c2ccc3c(c2)CC[C@H]3N2CC3(CCN(C(=O)Cc4cn5cc(C)sc5n4)CC3)C2)ncn1 [PF-5190457]
- Population Apoptotic (%) [1]: 36% and 47%
- Population Fragmented Nuclei (%) [1]: 5% and 8%
- Population Healthy Nuclei (%) [1]: 83% and 72%
- Population Hoechst High Intensity Objects (%) [1]: 5% and 10%
- Population Membrane Permeable-Phenotype (%) [1]: 0%
- Population Mitochondria Different-Phenotype (%) [1]: 40% and 53%
- Population Mitotic Cells (%) [1]: 63% and 52%
- Population Normal (%) [1]: 94% and 89%
- Population Pyknosed Nuclei (%) [1]: 11% and 19%
- Population Tubulin-Different-Phenotype (%) [1]: 25% and 22%
- Total Cell Count [1]: 418 and 258
- Population Apoptotic (%) [2]: 40% and 54%
- Population Fragmented Nuclei (%) [2]: 9% and 3%
- Population Healthy Nuclei (%) [2]: 75% and 80%
- Population Hoechst High Intensity Objects (%) [2]: 11% and 8%
- Population Membrane Permeable-Phenotype (%) [2]: 0%
- Population Mitochondria Different-Phenotype (%) [2]: 53% and 70%
- Population Mitotic Cells (%) [2]: 60% and 45%
- Population Normal (%) [2]: 88% and 91%
- Population Pyknosed Nuclei (%) [2]: 14% and 16%
- Population Tubulin-Different-Phenotype (%) [2]: 37% and 40%
- Total Cell Count [2]: 455 and 322
- Population Apoptotic (%) [3]: 21% and 45%
- Population Fragmented Nuclei (%) [3]: 8% and 11%
- Population Healthy Nuclei (%) [3]: 77% and 78%
- Population Hoechst High Intensity Objects (%) [3]: 2% and 7%
- Population Membrane Permeable-Phenotype (%) [3]: 0% and 1%
- Population Mitochondria Different-Phenotype (%) [3]: 24% and 35%
- Population Mitotic Cells (%) [3]: 78% and 54%
- Population Normal (%) [3]: 97% and 92%
- Population Pyknosed Nuclei (%) [3]: 13% and 9%
- Population Tubulin-Different-Phenotype (%) [3]: 16% and 11%
- Total Cell Count [3]: 549 and 352
- Population Apoptotic (%) [4]: 25% and 36%
- Population Fragmented Nuclei (%) [4]: 10% and 5%
- Population Healthy Nuclei (%) [4]: 75% and 81%
- Population Hoechst High Intensity Objects (%) [4]: 5% and 6%
- Population Membrane Permeable-Phenotype (%) [4]: 1% and 0%
- Population Mitochondria Different-Phenotype (%) [4]: 28% and 51%
- Population Mitotic Cells (%) [4]: 74% and 63%
- Population Normal (%) [4]: 94% and 93%
- Population Pyknosed Nuclei (%) [4]: 14% and 13%
- Population Tubulin-Different-Phenotype (%) [4]: 30% and 23%
- Total Cell Count [4]: 638 and 425
- Population Apoptotic (%) [5]: 25% and 39%
- Population Fragmented Nuclei (%) [5]: 14% and 12%
- Population Healthy Nuclei (%) [5]: 79% and 80%
- Population Hoechst High Intensity Objects (%) [5]: 1% and 3%
- Population Membrane Permeable-Phenotype (%) [5]: 1%
- Population Mitochondria Different-Phenotype (%) [5]: 18% and 21%
- Population Mitotic Cells (%) [5]: 74% and 60%
- Population Normal (%) [5]: 98% and 96%
- Population Pyknosed Nuclei (%) [5]: 5% and 6%
- Population Tubulin-Different-Phenotype (%) [5]: 9% and 10%
- Total Cell Count [5]: 873 and 531
- Population Apoptotic (%) [6]: 24% and 46%
- Population Fragmented Nuclei (%) [6]: 14% and 13%
- Population Healthy Nuclei (%) [6]: 77% and 78%
- Population Hoechst High Intensity Objects (%) [6]: 2% and 4%
- Population Membrane Permeable-Phenotype (%) [6]: 0%
- Population Mitochondria Different-Phenotype (%) [6]: 27% and 32%
- Population Mitotic Cells (%) [6]: 76% and 53%
- Population Normal (%) [6]: 97% and 95%
- Population Pyknosed Nuclei (%) [6]: 8%
- Population Tubulin-Different-Phenotype (%) [6]: 20%
- Total Cell Count [6]: 927 and 520

From ChEMBL document CHEMBL5724801, “EUbOPEN Chemogenomics Library - Multiplex” (2024)
